Experimental data published in ChEMBL document CHEMBL1914380, “Polyalkoxybenzenes from plants. 5. Parsley seed extract in synthesis of azapodophyllotoxins featuring strong tubulin destabilizing activity in the sea urchin embryo and cell culture assays” (J Med Chem, 2011).
Calls of active or inactive are those of the source. The rule behind the calls is not given here.

Columns and labels:
Paracentrotus lividus [1] = assay: Antimitotic activity against Paracentrotus lividus embryo assessed as cleavage alteration treated 10 to 25 mins post fertilization followed by 45 to 60 mins before the first mitotic cycle completion by sea urchin embryo assay; format: functional
Paracentrotus lividus [2] = assay: Antimitotic activity against Paracentrotus lividus embryo assessed as cleavage arrest treated 10 to 25 mins post fertilization followed by 45 to 60 mins before the first mitotic cycle completion by sea urchin embryo assay; format: functional
A549 [3] = assay: Cytotoxicity against human A549 cells assessed as cell viability after 24 hrs by MTT assay; format: functional, cell-based; conditions: A549, 24 h
Method in brief: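 A549 human lung carcinoma cells; growth inhibition measured by MTT assay. IC50 derived from dose-response curves, mean ± SD of three independent experiments.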

Paracentrotus lividus [4] = assay: Antimitotic activity against Paracentrotus lividus embryo assessed as embryo spinning treated 10 to 25 mins post fertilization followed by 45 to 60 mins before the first mitotic cycle completion by sea urchin embryo assay; format: functional
A549 [5] = assay: Inhibition of microtubule polymerization in human A549 cells assessed as total disruption of interphase microtubule network at 0.5 uM after 8 hrs by immunofluorescence microscopy; format: cell-based
Method in brief: (§1)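 A549 cells incubated 8 h with compound at 0.1, 0.5, 1 and 5 μM; DMSO vehicle as negative control. Microtubules labelled by indirect immunofluorescence and examined by fluorescence microscopy. Value is the concentration giving total interphase microtubule disassembly, from three independent experiments.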

A549 [6] = assay: Inhibition of microtubule polymerization in human A549 cells assessed as total disruption of interphase microtubule network at 0.1 uM after 8 hrs by immunofluorescence microscopy; format: cell-based; method in brief: as §1
A549 [7] = assay: Inhibition of microtubule polymerization in human A549 cells assessed as total disruption of interphase microtubule network at 1 uM after 8 hrs by immunofluorescence microscopy; format: cell-based; method in brief: as §1
A549 [8] = assay: Inhibition of microtubule polymerization in human A549 cells assessed as total disruption of interphase microtubule network at 5 uM after 8 hrs by immunofluorescence microscopy; format: cell-based; method in brief: as §1

COc1ccc(C2C3=C(O)OCC3=Nc3cc4c(cc32)OCO4)cc1 (configuration not stated)
EC (Paracentrotus lividus [1]): 50 nM
EC (Paracentrotus lividus [2]): 200 nM
IC50 (A549 [3]): > 3200 nM
EC (Paracentrotus lividus [4]): 2000 nM

OC1=C2C(=Nc3cc4c(cc3C2c2ccccc2)OCO4)CO1 (configuration not stated)
EC (Paracentrotus lividus [1]): 5 nM
EC (Paracentrotus lividus [2]): 20 nM
IC50 (A549 [3]): 63 nM
EC (Paracentrotus lividus [4]): 100 nM

O=C1OCC2=C1C(c1ccc3c(c1)OCO3)c1c(ccc3ccccc13)N2 (configuration not stated)
EC (Paracentrotus lividus [1]): >4000 nM
EC (Paracentrotus lividus [2]): >4000 nM
EC (Paracentrotus lividus [4]): >4000 nM

COc1cc(-c2c3c(nc4cc5c(cc24)CCC5)COC3=O)cc2c1OCO2
EC (Paracentrotus lividus [1]): 100 nM
EC (Paracentrotus lividus [2]): 1000 nM
EC (Paracentrotus lividus [4]): >5000 nM

COc1cc(C2C3=C(COC3=O)Nc3cc4c(cc32)OCO4)c(OC)c(OC)c1OC (configuration not stated)
EC (Paracentrotus lividus [1]): 1000 nM
inhibition (A549 [5]): Active
inhibition (A549 [6]): Active
inhibition (A549 [7]): Active
inhibition (A549 [8]): Active
EC (Paracentrotus lividus [2]): 4000 nM
IC50 (A549 [3]): 299 nM
EC (Paracentrotus lividus [4]): >10000 nM

COc1cc(C2C3=C(COC3=O)Nc3cc4c(cc32)CCC4)cc2c1OCO2 (configuration not stated)
EC (Paracentrotus lividus [1]): 2 nM
inhibition (A549 [5]): Active
inhibition (A549 [6]): Active
inhibition (A549 [7]): Active
inhibition (A549 [8]): Active
EC (Paracentrotus lividus [2]): 20 nM
IC50 (A549 [3]): 264 nM
EC (Paracentrotus lividus [4]): 50 nM

OC1=C2C(=Nc3cc4c(cc3C2c2ccc3c(c2)OCO3)OCO4)CO1 (configuration not stated)
EC (Paracentrotus lividus [1]): 10 nM
EC (Paracentrotus lividus [2]): 50 nM
EC (Paracentrotus lividus [4]): 200 nM

COc1cc(-c2c3c(nc4c5c(ccc24)CCCC5)COC3=O)cc2c1OCO2
EC (Paracentrotus lividus [1]): 200 nM
EC (Paracentrotus lividus [2]): 2000 nM
EC (Paracentrotus lividus [4]): 5000 nM

COc1ccc(C2C3=C(COC3=O)Nc3cc4c(c(OC)c32)OCO4)cc1 (configuration not stated)
EC (Paracentrotus lividus [1]): 2000 nM
EC (Paracentrotus lividus [2]): >2000 nM
EC (Paracentrotus lividus [4]): >2000 nM

COc1ccc2c(c1)C(c1cc(OC)c3c(c1)OCO3)C1=C(COC1=O)N2 (configuration not stated)
EC (Paracentrotus lividus [1]): 10 nM
inhibition (A549 [5]): Active
inhibition (A549 [6]): Active
inhibition (A549 [7]): Active
inhibition (A549 [8]): Active
EC (Paracentrotus lividus [2]): 50 nM
IC50 (A549 [3]): 282 nM
EC (Paracentrotus lividus [4]): 500 nM

COc1cc(C2C3=C(COC3=O)Nc3c2ccc2c3CCCC2)cc2c1OCO2 (configuration not stated)
EC (Paracentrotus lividus [1]): 5 nM
EC (Paracentrotus lividus [2]): 50 nM
IC50 (A549 [3]): 159 nM
EC (Paracentrotus lividus [4]): 100 nM

COc1cc([C@@H]2C3=C(COC3=O)Nc3cc4c(cc32)OCO4)cc2c1OCO2
EC (Paracentrotus lividus [1]): 50 nM
EC (Paracentrotus lividus [2]): 200 nM
EC (Paracentrotus lividus [4]): 50 nM

COc1cc(-c2c3c(nc4c5c(ccc24)CCC5)COC3=O)cc2c1OCO2
EC (Paracentrotus lividus [1]): 100 nM
EC (Paracentrotus lividus [2]): >4000 nM
EC (Paracentrotus lividus [4]): >5000 nM

COc1cc([C@H]2C3=C(COC3=O)Nc3cc4c(cc32)OCO4)cc2c1OCO2
EC (Paracentrotus lividus [1]): 5 nM
EC (Paracentrotus lividus [2]): 50 nM

COc1cc(C2C3=C(COC3=O)Nc3cc4c(cc32)OCO4)c(OC)c2c1OCO2 (configuration not stated)
EC (Paracentrotus lividus [1]): 1000 nM
EC (Paracentrotus lividus [2]): 2000 nM
EC (Paracentrotus lividus [4]): >5000 nM

COc1cc(C2C3=C(O)OCC3=Nc3cc4c(cc32)OCCO4)cc(OC)c1OC (configuration not stated)
EC (Paracentrotus lividus [1]): 200 nM
inhibition (A549 [5]): Active
inhibition (A549 [6]): Active
inhibition (A549 [7]): Active
inhibition (A549 [8]): Active
EC (Paracentrotus lividus [2]): 1000 nM
IC50 (A549 [3]): 9.2 nM
EC (Paracentrotus lividus [4]): 1000 nM

COc1cccc(C2C3=C(O)OCC3=Nc3cc4c(cc32)OCO4)c1 (configuration not stated)
EC (Paracentrotus lividus [1]): 5 nM
EC (Paracentrotus lividus [2]): 20 nM
EC (Paracentrotus lividus [4]): 100 nM

COc1cc(C2C3=C(COC3=O)Nc3cc4c(c(OC)c32)OCO4)cc(OC)c1OC (configuration not stated)
EC (Paracentrotus lividus [1]): 2000 nM
inhibition (A549 [5]): Active
inhibition (A549 [6]): Active
inhibition (A549 [7]): Active
inhibition (A549 [8]): Active
EC (Paracentrotus lividus [2]): >2000 nM
IC50 (A549 [3]): 291 nM
EC (Paracentrotus lividus [4]): >2000 nM

COc1c(C2C3=C(COC3=O)Nc3cc4c(cc32)OCO4)cc2c(c1OC)OCO2 (configuration not stated)
EC (Paracentrotus lividus [1]): 100 nM
EC (Paracentrotus lividus [2]): 500 nM
EC (Paracentrotus lividus [4]): 4000 nM

COc1cc(OC)cc(C2C3=C(COC3=O)Nc3cc(OC)ccc32)c1 (configuration not stated)
EC (Paracentrotus lividus [1]): 2 nM
EC (Paracentrotus lividus [2]): 10 nM
EC (Paracentrotus lividus [4]): 200 nM
